According to ChEMBL document CHEMBL3865784 (Eur J Med Chem, 2016):

Tests used:
[1] = Cytotoxicity against human MDA-MB-435 cells overexpressing NQO1 assessed as reduction in cell viability after 72 hrs by MTT assay; format: functional, cell-based; settings: MDA-MB-435, 72 h
Summary of the method: (§1)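 Cancer lines from NCI, grown in RPMI 1640 with 10% FBS, 2 mM L-glutamine, penicillin/streptomycin, 37 °C, 5% CO2; seeded 0.1 × 10^6 cells/well (HL-60) or 0.7 × 10^5 cells/well (solid tumours). Compounds in DMSO, final 0.1% v/v; DMSO vehicle as negative control.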

[2] = Cytotoxicity against NQO1-deficient chinese hamster V79 cells assessed as reduction in cell viability after 72 hrs by MTT assay; format: toxicity, cell-based, Cricetulus griseus; settings: v79
PC-3 [3] = assay: Selectivity index, ratio of IC50 for NQO1-deficient human PBMC to IC50 for human PC3 cells overexpressing NQO1
Summary of the method: (§2)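 Selectivity index is IC50 in the normal cells divided by IC50 in the cancer line. Normal cells: V79 and L929 in DMEM, PBMC in RPMI with phytohaemagglutinin. Cancer lines in RPMI with 10% FBS, seeded at 0.1 × 10^6 (HL-60) or 0.7 × 10^5 cells/well (solid tumors). Absorbance 550 nm; nonlinear regression.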

OVCAR-8 [4] = assay: Selectivity index, ratio of IC50 for NQO1-deficient chinese hamster V79 cells to IC50 for human OVCAR8 cells overexpressing NQO1
Summary of the method: as §2, with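 “line. All IC50s come from 72 h MTT assays.” for “line.”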

SF-295 [5] = assay: Selectivity index, ratio of IC50 for NQO1-deficient human PBMC to IC50 for human SF295 cells overexpressing NQO1; summary of the method: as §2
V79 [6] = assay: Selectivity index, ratio of IC50 for NQO1-deficient chinese hamster V79 cells to IC50 for human MDA-MB-435 cells overexpressing NQO1; summary of the method: as §2
OVCAR-8 [7] = assay: Selectivity index, ratio of IC50 for NQO1-deficient human PBMC to IC50 for human OVCAR8 cells overexpressing NQO1
Summary of the method: as §2, with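 “line. All IC50s come from 72 h MTT assays.” for “line.”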

V79 [8] = assay: Selectivity index, ratio of IC50 for NQO1-deficient chinese hamster V79 cells to IC50 for human PC3 cells overexpressing NQO1; summary of the method: as §2
L929 [9] = assay: Selectivity index, ratio of IC50 for NQO1-deficient mouse L929 cells to IC50 for NQO1-deficient human HL60 cells; format: functional; summary of the method: as §2
L929 [10] = assay: Selectivity index, ratio of IC50 for NQO1-deficient mouse L929 cells to IC50 for human PC3 cells overexpressing NQO1; summary of the method: as §2
[11] = Cytotoxicity against human OVCAR8 cells overexpressing NQO1 assessed as reduction in cell viability after 72 hrs by MTT assay; format: functional, cell-based; settings: OVCAR-8, 72 h; summary of the method: as §1
[12] = Cytotoxicity against human SF295 cells overexpressing NQO1 assessed as reduction in cell viability after 72 hrs by MTT assay; format: functional, cell-based; settings: SF-295, 72 h
Mus musculus = species: Mus musculus; assay: Cytotoxicity against NQO1-deficient mouse L929 cells assessed as reduction in cell viability after 72 hrs by MTT assay; format: toxicity, cell-based; settings: l929
L929 [13] = assay: Selectivity index, ratio of IC50 for NQO1-deficient mouse L929 cells to IC50 for human MDA-MB-435 cells overexpressing NQO1; summary of the method: as §2
HCT-116 [14] = assay: Selectivity index, ratio of IC50 for NQO1-deficient chinese hamster V79 cells to IC50 for human HCT116 cells expressing NQO1
Summary of the method: as §2, with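 “line. All IC50s come from 72 h MTT assays.” for “line.”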

[15] = Selectivity index, ratio of IC50 for NQO1-deficient human PBMC to IC50 for human MDA-MB-435 cells overexpressing NQO1; summary of the method: as §2
[16] = Cytotoxicity against human PC3 cells overexpressing NQO1 assessed as reduction in cell viability after 72 hrs by MTT assay; format: functional, cell-based; settings: PC-3, 72 h
L929 [17] = assay: Selectivity index, ratio of IC50 for NQO1-deficient mouse L929 cells to IC50 for human OVCAR8 cells overexpressing NQO1; summary of the method: as §2
[18] = Cytotoxicity against NQO1-deficient human PBMC assessed as reduction in cell viability after 72 hrs by MTT assay; format: toxicity, cell-based; settings: pbmc
L929 [19] = assay: Selectivity index, ratio of IC50 for NQO1-deficient mouse L929 cells to IC50 for human SF295 cells overexpressing NQO1; summary of the method: as §2
[20] = Cytotoxicity against NQO1-deficient human HL60 cells assessed as reduction in cell viability after 72 hrs by MTT assay; format: functional, cell-based; settings: HL-60, 72 h; summary of the method: as §1
HL-60 [21] = assay: Selectivity index, ratio of IC50 for NQO1-deficient chinese hamster V79 cells to IC50 for NQO1-deficient human HL60 cells; format: functional; summary of the method: as §2
[22] = Cytotoxicity against human HCT116 cells expressing NQO1 assessed as reduction in cell viability after 72 hrs by MTT assay; format: functional, cell-based; settings: HCT-116, 72 h; summary of the method: as §1
HCT-116 [23] = assay: Selectivity index, ratio of IC50 for NQO1-deficient human PBMC to IC50 for human HCT116 cells expressing NQO1
Summary of the method: as §2, with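 “line. All IC50s come from 72 h MTT assays.” for “line.”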

PC-3 [24] = assay: Induction of apoptosis in human PC3 cells assessed as externalization of phosphatidylserine on cell surface by measuring early apoptotic cells at 5 uM after 6 hrs by Annexin-V/FITC/PI staining by flow cytometry (reference value: 0.93 +/- 0.05%); format: functional
PC-3 [25] = assay: Induction of apoptosis in human PC3 cells assessed as externalization of phosphatidylserine on cell surface by measuring late apoptotic cells at 5 uM after 6 hrs by Annexin-V/FITC/PI staining by flow cytometry (reference value: 0%); format: functional
PC-3 [26] = assay: Induction of apoptosis in human PC3 cells assessed as externalization of phosphatidylserine on cell surface by measuring late apoptotic cells at 5 uM cotreated with NQO1 inhibitor dicoumarol measured after 6 hrs by Annexin-V/FITC/PI staining by flow cytometry (reference value: 0%); format: functional; set-up: scale not given: the % may be the effect or the level left
PC-3 [27] = assay: Induction of apoptosis in human PC3 cells assessed as externalization of phosphatidylserine on cell surface by measuring early apoptotic cells at 5 uM pretreated with NAC measured after 6 hrs by Annexin-V/FITC/PI staining by flow cytometry (reference value: 0.93 +/- 0.05%); format: functional
PC-3 [28] = assay: Induction of apoptosis in human PC3 cells assessed as externalization of phosphatidylserine on cell surface by measuring early apoptotic cells at 5 uM cotreated with NQO1 inhibitor dicoumarol measured after 6 hrs by Annexin-V/FITC/PI staining by flow cytometry (reference value: 0.93 +/- 0.05%); format: functional; set-up: scale not given: the % may be the effect or the level left
PC-3 [29] = assay: Induction of apoptosis in human PC3 cells assessed as externalization of phosphatidylserine on cell surface by measuring late apoptotic cells at 5 uM pretreated with NAC measured after 6 hrs by Annexin-V/FITC/PI staining by flow cytometry (reference value: 0%); format: functional
SF-295 [30] = assay: Selectivity index, ratio of IC50 for NQO1-deficient chinese hamster V79 cells to IC50 for human SF295 cells overexpressing NQO1; summary of the method: as §2
HL-60 [31] = assay: Selectivity index, ratio of IC50 for NQO1-deficient human PBMC to IC50 for NQO1-deficient human HL60 cells; summary of the method: as §2

## [N-]=[N+]=NCC1CC2=C(O1)c1ccccc1C(=O)C2=O (centres undefined)
[1]
  IC50: 390 nM
[2]
  IC50: 820 nM
PC-3 [3]
  Ratio IC50: 3.5
OVCAR-8 [4]
  Ratio IC50: 2.3
SF-295 [5]
  Ratio IC50: 4.6
V79 [6]
  Ratio IC50: 2.1
OVCAR-8 [7]
  Ratio IC50: 5.1
V79 [8]
  Ratio IC50: 1.6
L929 [9]
  Ratio IC50: 1.2
L929 [10]
  Ratio IC50: 2
[11]
  IC50: 350 nM
[12]
  IC50: 390 nM
Mus musculus
  IC50: 1060 nM
L929 [13]
  Ratio IC50: 2.7
HCT-116 [14]
  Ratio IC50: 1.3
[15]
  Ratio IC50: 4.6
[16]
  IC50: 510 nM
L929 [17]
  Ratio IC50: 3
[18]
  IC50: 1800 nM
L929 [19]
  Ratio IC50: 2.7
[20]
  IC50: 820 nM
HL-60 [21]
  Ratio IC50: 1
[22]
  IC50: 630 nM
HCT-116 [23]
  Ratio IC50: 2.8

## CC(=O)N[C@@H](CS)C(=O)O [ACETYLCYSTEINE]
PC-3 [24]
  Activity: 0.87%
PC-3 [25]
  Activity: 0%

## CC1(C)OC2=C(C(=O)C(=O)c3ccccc32)C1n1cc(C[Se]c2ccccc2)nn1 (centres undefined)
PC-3 [24]
  Activity: 15.07%
[1]
  IC50: 1060 nM
[2]
  IC50: 2650 nM
PC-3 [26]
  Activity: 0%
PC-3 [27]
  Activity: 1.12%
[11]
  IC50: 2260 nM
[12]
  IC50: 1310 nM
PC-3 [28]
  Activity: 1.26%
Mus musculus
  IC50: 2300 nM
PC-3 [29]
  Activity: 0%
[16]
  IC50: 2430 nM
[18]
  IC50: 1760 nM
[20]
  IC50: 1290 nM

## O=c1oc2ccccc2c(O)c1Cc1c(O)c2ccccc2oc1=O [DICUMAROL]
PC-3 [24]
  Activity: 0.95%
PC-3 [25]
  Activity: 0%

## O=C1C(=O)c2ccccc2C2=C1CC(Cn1cc(C[Se]c3ccccc3)nn1)O2 (centres undefined)
[1]
  IC50: 290 nM
[2]
  IC50: 440 nM
PC-3 [3]
  Ratio IC50: 5.4
OVCAR-8 [4]
  Ratio IC50: 6.2
SF-295 [5]
  Ratio IC50: 5.9
V79 [6]
  Ratio IC50: 1.5
OVCAR-8 [7]
  Ratio IC50: 18.7
V79 [8]
  Ratio IC50: 1.8
L929 [9]
  Ratio IC50: 4.7
L929 [10]
  Ratio IC50: 2.5
[11]
  IC50: 70 nM
[12]
  IC50: 220 nM
Mus musculus
  IC50: 620 nM
L929 [13]
  Ratio IC50: 2.1
SF-295 [30]
  Ratio IC50: 2
[15]
  Ratio IC50: 4.5
[16]
  IC50: 240 nM
L929 [17]
  Ratio IC50: 8.8
HL-60 [31]
  Ratio IC50: 10
[18]
  IC50: 1310 nM
L929 [19]
  Ratio IC50: 2.8
[20]
  IC50: 130 nM
HL-60 [21]
  Ratio IC50: 3.3
